Results: ChEMBL document CHEMBL1125562, “Antimitotic agents: ring analogues and derivatives of ethyl [(S)-5-amino-1,2-dihydro-2-methyl-3-phenylpyrido[3,4-b]pyrazin-7-yl]carbamate” (J Med Chem, 1992)

How the values were obtained:
[1] = tested on: L1210; assay: Concentration that causes a mitotic index (number of cells in mitosis divided by total cells) of 0.5 for cultured lymphoid leukemia L1210 cells during an exposure period of 12 h; format: functional, Mus musculus
How it was run: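 Mouse lymphoid leukemia L1210 cells in culture, exposed to agent for 12 h. Mitotic index is cells in mitosis over total cells. Value is the nanomolar concentration giving an index of 0.5.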

[2] = tested on: Mus musculus; assay: Compound was evaluated in vivo for antileukemic activity by calculating Percent increase in life span at dose of 30 mg/kg; format: functional
How it was run: (§1)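 NCI protocols. CD2F1 mice were implanted ip with 10⁶ lymphocytic leukemia P388 cells 24 h before treatment. Drug was given ip daily on days 1–5, or as a single day-1 dose where footnoted. The read-out was percent increase in lifespan.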

[3] = tested on: L1210; assay: Concentration that inhibits proliferation of cultured lymphoid leukemia L1210 cells to 50% control growth during 48 h; format: functional, cell-based; details: Mus musculus, L1210, 48 h
How it was run: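 L1210 lymphoid leukemia cells in culture, exposed to agent for 48 h. Proliferation is measured against untreated control growth. Value is the nanomolar concentration holding growth to 50% of control.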

[4] = tested on: Mus musculus; assay: Compound was evaluated in vivo for antileukemic activity by calculating Percent increase in life span at dose of 75 mg/kg; format: functional; how it was run: as §1
[5] = tested on: Mus musculus; assay: Compound was evaluated in vivo for antileukemic activity by calculating Percent increase in life span at dose of 24 mg/kg; format: functional; how it was run: as §1
[6] = tested on: Mus musculus; assay: Compound was evaluated in vivo for antileukemic activity by calculating Percent increase in life span at dose of 8 mg/kg; format: functional; how it was run: as §1
[7] = tested on: Mus musculus; assay: Compound was evaluated in vivo for antileukemic activity by calculating Percent increase in life span at dose of 200 mg/kg; format: functional; how it was run: as §1
[8] = tested on: Mus musculus; assay: Compound was evaluated in vivo for antileukemic activity by calculating Percent increase in life span at dose of 70 mg/kg; format: functional; how it was run: as §1
[9] = tested on: Mus musculus; assay: Compound was evaluated in vivo for antileukemic activity by calculating Percent increase in life span at dose of 1 mg/kg; format: functional; how it was run: as §1
[10] = tested on: Mus musculus; assay: Compound was evaluated in vivo for antileukemic activity by calculating Percent increase in life span at dose of 0.5 mg/kg; format: functional; how it was run: as §1
[11] = tested on: Mus musculus; assay: Compound was evaluated in vivo for antileukemic activity by calculating Percent increase in life span at dose of 2 mg/kg; format: functional; how it was run: as §1

Row | Compound | MI0.5 [1] [nM] | IC50 [3] [nM] | further results
1 | CCOC(=O)Nc1cc2c(c(N)n1)N=C(c1ccccc1)[C@@H](C)N2 | 27 |  | ILS at 30 mg/kg [2]: 88%
2 | CCOC(=O)Nc1cc2c(c(O)n1)N=C(c1ccccc1)C(C)N2 (stereo not given) | 1800 | 4400 | 
3 | CCOC(=O)Nc1cc(N)c2c(n1)NC(C)C(c1ccccc1)=N2 (stereo not given) | 6700 | 3900 | ILS at 75 mg/kg [4]: 0%
4 | CCOC(=O)Nc1cc2c(cn1)N=C(c1ccccc1)C(C)N2 (stereo not given) | 21 | 17 | ILS at 24 mg/kg [5]: 90%
5 | CCOC(=O)Nc1cc2c(c(N)n1)N=C(c1ccccc1)CCN2 |  | 3.7 | ILS at 8 mg/kg [6]: 35%
6 | COC(=O)Nc1nc(N)c2c(n1)NC(C)C(c1ccccc1)=N2 (stereo not given) | 3000 | 1700 | ILS at 200 mg/kg [7]: 0%
7 | CCOC(=O)Nc1cc2c(cn1)NC(c1ccccc1)C(C)N2 (stereo not given) | 161 | 81 | ILS at 70 mg/kg [8]: 65%
8 | CCOC(=O)Nc1cc2c(c(N)n1)N=C(c1ccccc1)C(C)N2 (racemic) | 0.58 |  | ILS at 1 mg/kg [9]: 71%
9 | COc1cc2c(c(OC)c1OC)-c1ccc(OC)c(=O)cc1[C@@H](NC(C)=O)CC2 [COLCHICINE] | 21 |  | 
10 | CCOC(=O)Nc1cc2c(c(N)n1)N=C(c1ccccc1)[C@H](C)N2 [MIVOBULIN] | 0.14 |  | ILS at 0.5 mg/kg [10]: 64%
11 | CC[C@]1(O)C[C@H]2CN(CCc3c([nH]c4ccccc34)[C@@](C(=O)OC)(c3cc4c(cc3OC)N(C=O)[C@H]3[C@@](O)(C(=O)OC)[C@H](OC(C)=O)[C@]5(CC)C=CCN6CC[C@]43[C@@H]65)C2)C1 [VINCRISTINE] | 11 |  | ILS at 2 mg/kg [11]: 85%
